Structures are written as SMILES. Calls of active or inactive are those of the source. No cut-off for these calls is given here.

The nature of data set [1]: Inhibition of rabbit muscle Glycogen phosphorylase b using glucose-1-phosphate as substrate in presence of AMP. Also noted: species or system Oryctolagus cuniculus. The procedure, abridged:
(§1)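 Rabbit muscle GPb (3 μg/mL) was assayed at 30 °C for glycogen synthesis in 30 mM imidazole/HCl pH 6.8 with 60 mM KCl, 0.6 mM EDTA, 0.6 mM DTT, 0.2% w/v glycogen and 1 mM AMP. Glc-1-P was varied (2, 3, 4, 6, 10 mM) at several inhibitor concentrations. Pi release gave initial rates; Ki came from Km(app) versus [inhibitor] by nonlinear regression.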

The nature of data set [2]: Inhibition of rabbit muscle Glycogen phosphorylase b using alpha-D-glucose-1-phosphate as substrate in presence of AMP by dixon plot analysis. Set-up: species or system Oryctolagus cuniculus. The method, boiled down:
as §1

A short description of data set [3]: Inhibition of rabbit muscle Glycogen phosphorylase a using glucose-1-phosphate as substrate. Set-up: species or system Oryctolagus cuniculus. The method, boiled down:
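Rabbit muscle GPa (3 μg/mL) was run at 30 °C in the glycogen-synthesis direction in 30 mM imidazole/HCl pH 6.8 containing 60 mM KCl, 0.6 mM EDTA, 0.6 mM DTT and 0.2% w/v glycogen, without AMP. Glc-1-P was 2, 3, 4, 6 and 10 mM with varied inhibitor. Inorganic phosphate release was measured; Ki came from the Km(app) versus [inhibitor] fit.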

A short description of data set [4]: Inhibition of human liver Glycogen phosphorylase a using glucose-1-phosphate as substrate. The procedure, abridged:
(§2)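 Human liver GPa (1 μg/mL) assayed at 30 °C toward glycogen synthesis in 30 mM imidazole/HCl pH 6.8 with 60 mM KCl, 0.6 mM EDTA, 0.6 mM DTT, 0.2% w/v glycogen and no AMP. Glc-1-P was varied at 1, 2, 3, 4 and 6 mM against several inhibitor levels. Released Pi was read; Ki came from Km(app) versus [inhibitor] by weighted nonlinear regression.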

For data set [5], the species on record is Homo sapiens. Nature of the data set: Competitive inhibition of human liver Glycogen phosphorylase a up to 1000 uM using glucose-1-phosphate as substrate by Lineweaver-Burk plot analysis.
For data set [6], the species on record is Oryctolagus cuniculus. Briefly: Inhibition of rabbit muscle Glycogen phosphorylase b at 625 uM using glucose-1-phosphate as substrate in presence of AMP relative to control.
The species named for data set [7] is Homo sapiens. Briefly: Competitive inhibition of human liver Glycogen phosphorylase a up to 10 uM using glucose-1-phosphate as substrate by Lineweaver-Burk plot analysis. The procedure, abridged:
as §2

The species named for data set [8] is Homo sapiens. Briefly: Competitive inhibition of human liver Glycogen phosphorylase a up to 180 uM using glucose-1-phosphate as substrate by Lineweaver-Burk plot analysis. The method, boiled down:
as §2

For data set [9], the species on record is Homo sapiens. Briefly: Competitive inhibition of human liver Glycogen phosphorylase a up to 35 uM using glucose-1-phosphate as substrate by Lineweaver-Burk plot analysis. The method, boiled down: as §2
The species named for data set [10] is Homo sapiens. Briefly: Competitive inhibition of human liver Glycogen phosphorylase a up to 3 uM using glucose-1-phosphate as substrate by Lineweaver-Burk plot analysis. The method, boiled down: as §2
Data set [11] in a line: Inhibition of Glycogen phosphorylase in human HepG2 cells incubated for 2 hrs. Format: cell-based. The procedure, abridged: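 HepG2 cells were precultured in 25 mmol/L glucose with 10 nM insulin to load glycogen. They were then shifted to 5 mmol/L glucose with inhibitor at 80–516 μM for 2 h to drive glycogenolysis. GP activity was read spectrophotometrically in the whole homogenate, and IC50 was derived from the concentration series.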

Data set [12] deals with HepG2. Briefly: Cytotoxicity against human HepG2 cells at 80 to 516 uM incubated for 2 hrs. Format: cell-based. The conditions noted are these: hepg2, 2 h.
The species named for data set [13] is Homo sapiens. Briefly: Competitive inhibition of human liver Glycogen phosphorylase a up to 650 uM using glucose-1-phosphate as substrate by Lineweaver-Burk plot analysis. The procedure, abridged: as §2

On to `O=C1NC(=O)[C@]2(N1)O[C@H](CO)[C@@H](O)[C@H](O)[C@H]2O`, for which the Ki in data set [1] lay in the range of 105 to 320 µM.

Turning to `O=C1NC(=O)[C@@]2(N1)O[C@H](CO)[C@@H](O)[C@H](O)[C@H]2O`, in data set [1], the Ki was found to be 3.1 µM.

In the case of `OC[C@H]1O[C@]2(ON=C(c3ccccc3)S2)[C@H](O)[C@@H](O)[C@@H]1O`, in data set [2], the Ki was 26 µM.

As for `O=C1N=C(c2cccc3ccccc23)N[C@]12O[C@H](CO)[C@@H](O)[C@H](O)[C@H]2O`, the figures for the Ki in data set [3] and in data set [4] were 653 µM and 1170 µM, respectively. The inhibition result in data set [5] was “Active”. Moreover, the inhibition result in [6] was “inactive”.

Consider `O=C1N=C(c2ccccc2)N[C@@]12O[C@H](CO)[C@@H](O)[C@H](O)[C@H]2O`, for which the values for the Ki in [1], in data set [3] and in data set [4] were 9 µM, 4.5 µM and 8.4 µM, respectively. For the same compound, the inhibition entry in data set [7] was “Active”.

On to `O=C1N=C(c2ccccc2)N[C@]12O[C@H](CO)[C@@H](O)[C@H](O)[C@H]2O`, for which the Ki in [1] was 136 µM; in data set [3], 34.2 µM; in data set [4] it was 96.7 µM. Moreover, the inhibition entry in [8] was “Active”.

Take `O=C1N=C(c2cccc3ccccc23)N[C@@]12O[C@H](CO)[C@@H](O)[C@H](O)[C@H]2O`: the Ki in data set [1] stood at 13 µM; in data set [3] it was 6.6 µM; in data set [4], 22.2 µM. In data set [9], the inhibition entry was “Active”.

As for `O=C1N=C(c2ccc3ccccc3c2)N[C@@]12O[C@H](CO)[C@@H](O)[C@H](O)[C@H]2O`, the Ki in data set [1] came out at 2.11 µM; in data set [3] it was 1.13 µM; in [4], 1.72 µM. Besides, in data set [10], the inhibition result is “Active”. For the same compound, the IC50 in [11] is 177 µM. The Activity result in data set [12] is “Non-Toxic”.

For `O=C1N=C(c2ccc3ccccc3c2)N[C@]12O[C@H](CO)[C@@H](O)[C@H](O)[C@H]2O`, the Ki in data set [3] amounted to 212 µM; in data set [4], 371 µM. Further, in [13], the inhibition entry was “Active”. The inhibition in [6] was determined as 25%.

As for `O=C1NC(=S)N[C@@]12O[C@H](CO)[C@@H](O)[C@H](O)[C@H]2O`, the inhibition constant (Ki) in data set [1] was determined as 5.1 µM.

For the compound `O=C1N=C(c2ccc(C(F)(F)F)cc2)N[C@@]12O[C@H](CO)[C@@H](O)[C@H](O)[C@H]2O`, the inhibition result in data set [6] is “inactive”.

As for `O=C1N=C(c2ccc(C(F)(F)F)cc2)N[C@]12O[C@H](CO)[C@@H](O)[C@H](O)[C@H]2O`, the inhibition result in data set [6] is “inactive”.

Broadly, the Ki is a measure of affinity in units of concentration, obtained from inhibition or displacement. The term inhibition denotes the share of the control response that was lost under treatment. For orientation: IC50 means the concentration that inhibits the measured activity by half.

For the origin of these results see ChEMBL document CHEMBL4359838, “Glucopyranosylidene-spiro-imidazolinones, a New Ring System: Synthesis and Evaluation as Glycogen Phosphorylase Inhibitors by Enzyme Kinetics and X-ray Crystallography” (J Med Chem, 2019).
